A short description of data set [1]: Cytotoxicity against LPS-activated mouse RAW264.7 cells after 24 hrs by MTT method. The data set is classed as cell-based. The note with it: LPS-activated RAW264.7 cells. In outline:
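MTT assay in RAW264.7 cells grown in DMEM with 5% FBS, penicillin and streptomycin at 37 °C under 5% CO₂. Cells were seeded at 5 × 10⁴ per well and exposed for 24 h to compounds diluted from DMSO stocks (0.1% DMSO final). MTT (4 mg/mL) was added 4 h before the end, then plates were centrifuged and supernatant removed. CC₅₀ is the concentration cutting viability to 50%; mean of three experiments in triplicate.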
For orientation: Tetrazolium assays rely on reduction of a dye to a coloured formazan, in cell work by metabolically active cells.

Data set [2] can be described thus: Selectivity index, ratio of IC50 for COX-1 to IC50 for COX-2. In a few lines: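 COX-1 and COX-2 inhibition measured with a chemiluminescent enzyme assay kit. Each IC₅₀ (50% enzyme inhibition) is the mean of two determinations. Selectivity index taken as COX-1 IC₅₀ divided by COX-2 IC₅₀.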
The target of data set [3] is T1, Prostaglandin G/H synthase 2 (Homo sapiens, UniProt P35354).
T1 sequence (P35354 whole entry): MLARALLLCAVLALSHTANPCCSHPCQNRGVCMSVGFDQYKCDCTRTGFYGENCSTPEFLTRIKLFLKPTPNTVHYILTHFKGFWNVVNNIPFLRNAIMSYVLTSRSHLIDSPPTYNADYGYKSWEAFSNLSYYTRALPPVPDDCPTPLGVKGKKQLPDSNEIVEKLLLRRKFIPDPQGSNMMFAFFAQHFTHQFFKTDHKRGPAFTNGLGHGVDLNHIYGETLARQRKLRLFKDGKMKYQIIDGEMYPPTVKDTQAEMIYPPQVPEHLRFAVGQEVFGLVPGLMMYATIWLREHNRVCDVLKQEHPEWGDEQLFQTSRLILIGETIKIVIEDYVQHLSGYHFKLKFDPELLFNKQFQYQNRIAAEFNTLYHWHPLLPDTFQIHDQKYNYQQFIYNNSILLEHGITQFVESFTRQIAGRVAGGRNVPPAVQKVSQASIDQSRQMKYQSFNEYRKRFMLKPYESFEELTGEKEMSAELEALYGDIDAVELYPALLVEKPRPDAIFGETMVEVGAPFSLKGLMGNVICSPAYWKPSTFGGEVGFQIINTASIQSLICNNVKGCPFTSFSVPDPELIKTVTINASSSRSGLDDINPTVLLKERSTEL
Briefly: Inhibition of COX-2 by chemiluminescent assay.

In data set [4] the target is Prostaglandin G/H synthase 1 (Homo sapiens, UniProt P23219). Briefly: Inhibition of COX-1 by chemiluminescent assay.
The subject of data set [5] is RAW264.7. Briefly: Inhibition of LPS-induced COX-2 expression in mouse RAW264.7 cells at >1.25 uM by Western blot analysis. Format: functional, cell-based. On the technique in general: A western blot detects proteins with antibodies after separation by electrophoresis.

Activity calls are given as the source filed them. No cut-off for these calls is given here.

Sequence of Prostaglandin G/H synthase 1 (P23219 whole entry): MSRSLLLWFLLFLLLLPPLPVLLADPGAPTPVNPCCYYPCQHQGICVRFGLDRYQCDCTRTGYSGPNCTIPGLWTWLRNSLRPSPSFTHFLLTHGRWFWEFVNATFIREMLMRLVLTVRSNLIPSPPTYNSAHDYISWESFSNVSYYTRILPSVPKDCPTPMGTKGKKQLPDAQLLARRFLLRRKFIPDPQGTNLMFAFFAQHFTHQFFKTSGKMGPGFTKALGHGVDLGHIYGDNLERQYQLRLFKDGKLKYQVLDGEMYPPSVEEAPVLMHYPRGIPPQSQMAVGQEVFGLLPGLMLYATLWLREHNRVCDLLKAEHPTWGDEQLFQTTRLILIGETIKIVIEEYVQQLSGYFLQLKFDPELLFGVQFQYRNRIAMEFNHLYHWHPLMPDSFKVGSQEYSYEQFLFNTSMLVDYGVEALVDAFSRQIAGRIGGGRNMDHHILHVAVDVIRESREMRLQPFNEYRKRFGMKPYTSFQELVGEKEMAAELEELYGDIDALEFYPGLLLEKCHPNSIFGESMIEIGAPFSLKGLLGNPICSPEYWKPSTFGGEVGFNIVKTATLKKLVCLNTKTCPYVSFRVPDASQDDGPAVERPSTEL

As to `O=C1CSC(N2N=C(c3ccc(Cl)c(Cl)c3)CC2c2ccc(F)cc2)=N1` (stereo unspecified), in data set [1], the half-maximal cytotoxic concentration (CC50) – broadly, the concentration that lowers cell viability or growth by half – at 24 h is 139 µM. Besides, the Ratio IC50 in data set [2] is 1.8. The IC50 (as a rule, the midpoint of a concentration-inhibition curve) in data set [3] turned out to be 19.4 µM; in data set [4] it was 34.3 µM.

In turn, `O=C1CSC(N2N=C(c3ccc(Cl)c(Cl)c3)CC2c2cccc(Cl)c2)=N1` (stereo unspecified) showed a CC50 at 24 h in data set [1] of 165 µM. The Ratio IC50 in data set [2] was above 3.1. Also, the IC50 in data set [3] is 16.1 µM; in data set [4] it was above 50 µM.

`Cc1ccc(C2CC(c3ccc(C)c(C)c3)=NN2C2=NC(=O)CS2)cc1` (stereo unspecified): the CC50 at 24 h in data set [1] turned out to be 384 µM. Further, in data set [2], the Ratio IC50 was determined as 37.8. The results for the half-inhibitory concentration (IC50) in data set [3] and in data set [4] were 1.2 µM and 45.3 µM, respectively.

As to `O=C1CSC(N2N=C(c3ccc(Cl)c(Cl)c3)CC2c2ccccc2Cl)=N1` (stereo unspecified), the CC50 at 24 h in data set [1] turned out to be 143 µM. Moreover, in data set [2], the Ratio IC50 amounted to 2.2. Besides, the IC50 in data set [3] stood at 18.4 µM; in data set [4], 40.2 µM.

The compound `COc1ccc(C2CC(c3ccc(C)c(C)c3)=NN2C2=NC(=O)CS2)cc1` (stereo unspecified) returned a CC50 at 24 h in data set [1] of 387 µM. Besides, the Ratio IC50 in data set [2] was above 17.2. Further, the results for the IC50 in data set [3] and in data set [4] were 2.9 µM and above 50 µM, respectively.

`Cc1ccccc1C1CC(c2ccc(Cl)c(Cl)c2)=NN1C1=NC(=O)CS1` (stereo unspecified): the CC50 at 24 h in data set [1] stood at 179 µM. Also, the Ratio IC50 in data set [2] turned out to be 2.8. Further, the IC50 came to 16.3 µM in data set [3] and 45.6 µM in data set [4].

In the case of `Cc1ccc(C2CC(c3ccc(Cl)c(Cl)c3)=NN2C2=NC(=O)CS2)cc1` (stereo unspecified), the CC50 at 24 h in data set [1] was 279 µM. Also, the Ratio IC50 in data set [2] was 9.4. The IC50 in data set [3] stood at 4.7 µM; in data set [4], 44.3 µM.

For the compound `Cc1cccc(C2CC(c3ccc(Cl)c(Cl)c3)=NN2C2=NC(=O)CS2)c1` (stereo unspecified), in data set [1], the CC50 at 24 h is 204 µM. The Ratio IC50 in data set [2] is above 6.9. In addition, the figures for the IC50 in data set [3] and in data set [4] were 7.2 µM and above 50 µM, respectively.

Compound `Cc1ccc(C2=NN(C3=NC(=O)CS3)C(c3ccccc3)C2)cc1C` (stereo unspecified) registered a CC50 at 24 h in data set [1] above 450 µM. Further, in data set [2], the Ratio IC50 turned out to be 84.8. Besides, the inhibition result in data set [5] is “Active”. For the same compound, the IC50 was 0.5 µM in data set [3] and 42.4 µM in data set [4].

Regarding `Cc1ccc(C2=NN(C3=NC(=O)CS3)C(c3ccc(F)cc3)C2)cc1C` (stereo unspecified), the CC50 at 24 h in data set [1] was 246 µM. In addition, in data set [2], the Ratio IC50 amounted to 6.4. Also, the IC50 in data set [3] came out at 6.4 µM; in data set [4] it was 40.8 µM.

For the compound `O=C1CSC(N2N=C(c3ccc(Cl)c(Cl)c3)CC2c2ccc(Cl)cc2)=N1` (stereo unspecified), in data set [1], the CC50 at 24 h came out at 187 µM. Moreover, the Ratio IC50 in data set [2] was found to be 3.2. In addition, the IC50 amounted to 11.7 µM in data set [3] and 37.7 µM in data set [4].

In turn, `Cc1ccc(C2=NN(C3=NC(=O)CS3)C(c3ccc(Cl)cc3)C2)cc1C` (stereo unspecified) came in with a half-maximal cytotoxic concentration (CC50) at 24 h in data set [1] of 226 µM. The Ratio IC50 in data set [2] turned out to be 10.8. Further, the IC50 in data set [3] turned out to be 4.5 µM; in data set [4] it was 48.6 µM.

As to `Cc1cccc(C2CC(c3ccc(C)c(C)c3)=NN2C2=NC(=O)CS2)c1` (stereo unspecified), it took 237 µM to reach half-maximal cytotoxicity in data set [1] (CC50 at 24 h). Further, in data set [2], the Ratio IC50 was above 18.5. Further, the half-maximal inhibitory concentration (IC50) in data set [3] was 2.7 µM; in data set [4] it was above 50 µM.

In data set [1], `O=C1CSC(N2N=C(c3ccc(Cl)c(Cl)c3)CC2c2ccc(Br)cc2)=N1` (stereo unspecified) yielded a CC50 at 24 h of 280 µM. The Ratio IC50 in data set [2] worked out at 6.4. For the same compound, the IC50 in data set [3] is 7.6 µM; in data set [4], 48.5 µM.

On to `Cc1ccc(C2=NN(C3=NC(=O)CS3)C(c3ccccc3Cl)C2)cc1C` (stereo unspecified), for which half-maximal cytotoxicity in data set [1] (CC50 at 24 h) was put at 227 µM. Moreover, the Ratio IC50 in data set [2] is 6.1. The IC50 in data set [3] amounted to 7.2 µM; in data set [4] it was 44.1 µM.

`COc1ccc(C2CC(c3ccc(Cl)c(Cl)c3)=NN2C2=NC(=O)CS2)cc1` (stereo unspecified) showed a CC50 at 24 h in data set [1] of 264 µM. Also, in data set [2], the Ratio IC50 was above 7.4. Further, the IC50 in data set [3] is 6.8 µM; in data set [4] it was above 50 µM.

Turning to `Cc1ccc(C2=NN(C3=NC(=O)CS3)C(c3ccc(Br)cc3)C2)cc1C` (stereo unspecified), the midpoint of cytotoxicity in data set [1], the CC50 at 24 h, lay at 365 µM. The Ratio IC50 in data set [2] was above 27.8. Moreover, the results for the IC50 in data set [3] and in data set [4] were 1.8 µM and above 50 µM, respectively.

`O=C1CSC(N2N=C(c3ccc(Cl)c(Cl)c3)CC2c2ccccc2)=N1` (stereo unspecified) gave a CC50 at 24 h in data set [1] of 295 µM. In addition, the Ratio IC50 in data set [2] was 12.3. Besides, the values for the IC50 in data set [3] and in data set [4] were 2.7 µM and 33.2 µM, respectively.

Regarding `Cc1ccc(C2=NN(C3=NC(=O)CS3)C(c3ccccc3C)C2)cc1C` (stereo unspecified), the midpoint of cytotoxicity in data set [1], the CC50 at 24 h, lay at 317 µM. In data set [2], the Ratio IC50 is 7.5. The IC50 was determined as 6.3 µM in data set [3] and 47.2 µM in data set [4].

Compound `Cc1ccc(C2=NN(C3=NC(=O)CS3)C(c3cccc(Cl)c3)C2)cc1C` (stereo unspecified) showed a 50% cytotoxic concentration (CC50) at 24 h in data set [1] of 178 µM. Besides, in data set [2], the Ratio IC50 is above 9.6. The values for the IC50 in data set [3] and in data set [4] were 5.2 µM and above 50 µM, respectively.

The record behind these values is ChEMBL document CHEMBL2157901, “Synthesis, biological evaluation and molecular modeling of dihydro-pyrazolyl-thiazolinone derivatives as potential COX-2 inhibitors” (Bioorg Med Chem, 2012).
